Assay results of several laboratories.
Compare with care: the assays were run in different laboratories.
Target: Muscle, skeletal receptor tyrosine-protein kinase (MUSK, Homo sapiens, UniProt O15146)
One construct used (O15146 24-869): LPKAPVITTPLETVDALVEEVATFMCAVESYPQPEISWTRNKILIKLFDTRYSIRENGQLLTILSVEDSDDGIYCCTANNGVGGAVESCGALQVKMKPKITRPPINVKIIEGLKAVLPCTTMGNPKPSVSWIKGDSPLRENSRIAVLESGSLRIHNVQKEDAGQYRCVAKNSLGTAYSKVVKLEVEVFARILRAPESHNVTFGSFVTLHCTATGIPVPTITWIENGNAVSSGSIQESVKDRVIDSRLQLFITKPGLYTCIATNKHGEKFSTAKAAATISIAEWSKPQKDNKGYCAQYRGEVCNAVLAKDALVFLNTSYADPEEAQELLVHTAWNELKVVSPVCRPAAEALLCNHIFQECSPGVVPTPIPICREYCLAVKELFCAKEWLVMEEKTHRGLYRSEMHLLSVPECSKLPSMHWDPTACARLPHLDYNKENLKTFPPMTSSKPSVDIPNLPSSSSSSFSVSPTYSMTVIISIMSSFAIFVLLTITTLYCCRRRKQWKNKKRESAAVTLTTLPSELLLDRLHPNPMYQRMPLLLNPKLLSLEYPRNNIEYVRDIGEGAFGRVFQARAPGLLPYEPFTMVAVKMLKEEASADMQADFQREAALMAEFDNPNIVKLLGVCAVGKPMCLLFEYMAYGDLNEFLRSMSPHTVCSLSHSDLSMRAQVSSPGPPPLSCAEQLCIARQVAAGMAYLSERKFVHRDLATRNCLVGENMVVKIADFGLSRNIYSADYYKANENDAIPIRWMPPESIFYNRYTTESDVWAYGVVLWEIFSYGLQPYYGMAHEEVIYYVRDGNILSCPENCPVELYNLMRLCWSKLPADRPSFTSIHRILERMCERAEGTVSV

| Compound | assay | setting | quantity | value |
| --- | --- | --- | --- | --- |
| Cc1ccc(Nc2nccc(N(C)c3ccc4c(C)n(C)nc4c3)n2)cc1S(N)(=O)=O | enzyme activity, inhibitor | 10 µM | inhibition | 97% |
| NS(=O)(=O)c1cc(NC(=O)Cc2ccccc2)ccc1Oc1cccc(Cl)c1 | cell-free assay, competition with immobilised ligand | 1 µM | remaining binding | 100% |
| Cc1cc(NC(=O)c2cccc3cc(-c4cccc5[nH]nc(N)c45)ccc23)ccc1F | enzyme activity, inhibitor | 0.1 µM | activity vs control | 99% |
| CCCOc1ccc(OC)c(F)c1C(=O)c1ccc(C(=O)N[C@@H]2CNC[C@H]2NC(=O)c2ccc3[nH]ncc3c2)cc1 | enzyme activity, inhibitor | 10 µM | remaining activity | -1% |
| O=C(NCCCC1CCCCC1)c1ccc(CNC(=O)c2cnn(-c3ccccc3)c2C(F)(F)F)cc1 | cell-free assay, competition with immobilised ligand | 0.1 µM | remaining binding | 100% |
| Cc1cnc(NC2CCOCC2)nc1-n1cnc(C(=O)NC(CN)c2cc(F)cc(Cl)c2)c1 (stereo not shown) | enzyme activity, inhibitor, radiometric | 1 µM | remaining activity | 97% |
| CCN(CC)c1ccc(C2=NNC(=O)CC2C)cc1[N+](=O)[O-] (stereo not shown) | enzyme activity, inhibitor | 10 µM | remaining activity | 85% |
| CNC(=O)c1cc(Oc2ccc(NC(=O)Nc3ccc(Cl)c(C(F)(F)F)c3)cc2)ccn1 | enzyme activity, inhibitor | 10 µM | inhibition | 100% |
| COc1cc(C)c(Sc2cnc(NC(=O)c3ccc(N4CCN(CCCCCCCNC(=O)COc5cccc6c5C(=O)N(C5CCC(=O)NC5=O)C6=O)CC4)cc3)s2)cc1C(=O)N1CCN(C(C)=O)CC1 (stereo not shown) | cell-free assay | 1 µM | inhibition | > 90% |
| COc1cc2ncnc(Nc3ccc(Oc4ccccc4)c(C)c3C)c2cc1OC | enzyme activity, inhibitor | 1 µM | inhibition | -2% |
| Cc1ccc(C(=O)NCc2ccsc2)cc1C#Cc1cn(C(C)C)c2ncnc(N)c12 | enzyme activity, inhibitor | 1 µM | activity vs control | 73% |
| O=C(Nc1cnn(-c2csc(C(=O)NC3COC3)c2)c1)Nc1ccccc1Cl | enzyme activity, inhibitor | 5 µM | remaining activity | 94.5% |
| COc1cc2c(N3CCN(C(=O)Nc4ccc(OC(C)C)cc4)CC3)ncnc2cc1OCCCN1CCCCC1 | cell-free assay | 0.5 µM | remaining signal | 99.6% |
| CN1CC(Oc2cnc(C#N)cc2-c2ccn3nc(NC(=O)C4CC4)cc3c2)C1 | enzyme activity, inhibitor | 1 µM | inhibition | 6% |
| CC(C)(O)[C@H]1CC[C@H](Nc2ccc3ncc(-c4cccc(C(F)(F)F)c4)n3n2)CC1 | enzyme activity, inhibitor | 1 µM | remaining activity | 23.7% |
| CN(C)C(=O)Cn1cc(-c2nc(C3(c4ccc(-c5cnc(N)nc5)cc4)CC3)no2)cn1 | cell-free assay, competition with immobilised ligand | 1 µM | remaining binding | 100% |
| CCN(CC)CCNC(=O)c1c(C)[nH]c(/C=C2\C(=O)Nc3ccc(F)cc32)c1C | enzyme activity, inhibitor | 0.3 µM | inhibition | 98% |
| O=C(Nc1cccnn1)N1CC(C/C=C/c2cncc(Oc3ccc(C(F)(F)F)cn3)n2)C1 | cell-free assay, competition with immobilised ligand | 1 µM | remaining binding | 97% |
| N#CCCc1ccc2c(c1)-c1[nH]c3ccc([N+](=O)[O-])cc3c1CC(=O)N2 | cell-free assay | 0.5 µM | remaining signal | 63% |
| O=C(O)[C@@H]1[C@@H](Cn2nnc3ccccc3c2=O)CC[C@H]1C(=O)c1ccc(OCCC2CCOCC2)cc1 | cell-free assay, competition with immobilised ligand | 1 µM | remaining binding | 100% |
| CC(C)(C)c1nc2c(s1)c1nc(N)ncc1c1ccc(NS(=O)(=O)c3c(F)cccc3F)c(F)c12 | enzyme activity, inhibitor, radiometric | 1 µM | remaining activity | 80% |
| c1ccc(N2CCN(Cc3nc4ccccc4[nH]3)CC2)nc1 | binding, competition with immobilised ligand | 1 µM | remaining binding | 100% |
| O=C1NC(=O)c2cc(Nc3ccc(F)cc3)c(Nc3ccc(F)cc3)cc21 | cell-free assay | 0.5 µM | remaining signal | 90.2% |
| C[C@H](NC(=O)c1cnc2n1[C@](C)(Cc1ccc(C#N)cc1)C(=O)N2c1cc(Cl)c(F)c(Cl)c1)C(=O)NC1(c2ccccn2)CC1 | cell-free assay, competition with immobilised ligand | 1 µM | remaining binding | 100% |
| Nc1ncnc2occ(-c3ccc(NC(=O)Nc4cc(C(F)(F)F)ccc4F)cc3)c12 | cell-free assay, inhibitor | 20 µM | remaining signal | 0% |
